# Bioassay records as filed in PubChem.
# Dynein cargo inh: blocks dynein driven cargo transport along microtubules. 3617.4 mouse cells, GR-EGFP nuclear translocation imaging; test concentration mostly 20 µM; stimulated with dexamethasone, 1 µM; active compounds read low. AID 1381. actives 0.47% (n = 220,000). z-score, hits read low;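 active = plate z-score of nuclear minus cytoplasmic receptor signal below a set negative limit, without overly bright fluorescence or cell loss, cut at about -3.5 in these data, passing the limit was not always enough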;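 note: z-score of nuclear minus cytoplasmic ring GR-EGFP intensity difference per well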
#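 Buffer or medium: tet-free, stripped-serum medium; reagent: dexamethasone at 1.0 µM final, 30 min; incubation: 48 h induction, 1 h compound, 30 min dex at 37 °C; measured by: formaldehyde fixation, Hoechst nuclear stain, 10x automated fluorescence imaging; read-out: nuclear-to-cytoplasmic GR-EGFP distribution per well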
# PTEN del growth: PTEN-deleted cell growth suppression; HCT116 PTEN-null viability, CellTiter-Glo, 60 h; active compounds read low; viability, % at 10 µM; actives 1.2% (n = 140,000);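 active = viability at or below a set limit, 4 SD under the median of all tested compounds, cut at about 3.7% in these data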;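 note: PTEN knockout HCT116 line with beta catenin targeted HCT116 as companion control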
# Lmaj promast: inhibitors of Leishmania major promastigote growth; inhibition, % at 10 µM; AID 1063; Leishmania major promastigotes, resazurin fluorescence viability; actives 9% (n = 200,000); in the data active = inhibition above about 50%;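 note: promastigotes grown with compound for 44 hours at 28 °C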
# Autophagy HCS: alters autophagy in cells; actives 0.98% (n = 190,000); AID 463193; MEF GFP-LC3 puncta imaging; test concentration mostly 10 µM; calls only at 10 µM (by protocol);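 active = percentage of spot-positive cells more than 3 SD above its plate mean, without a fluorescence outlier flag or 80% toxicity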;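 note: spot-positive cell cutoff set from DMSO-treated cells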
# HCT116 bCat-KO: beta-catenin-lacking colon tumor cell growth suppression. HCT116 beta-catenin knockout viability, CellTiter-Glo, 60 h; active compounds read low. viability, % at 10 µM. actives 1.5% (n = 140,000). AID 818;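 active = viability at or under a set limit, the compound median less 4 SD, cut at about 6% in these data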;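 note: 0% = Hyamine 1622 control at 20 µM and 100% = untreated cell control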
# * marks the source's active call; other numbers are inactive results; i = inactive; / = no result given; + = active, no number. The list is not random: actives were taken first. Their share in the collection is about 9.2%.
SMILES,Dynein cargo inh,PTEN del growth,Lmaj promast,Autophagy HCS,HCT116 bCat-KO
CC1(C)CC(=O)C2=C(C1)N=c1s/c(=C/c3ccc(F)c(F)c3)c(=O)n1C2c1ccc(F)cc1 (centres undefined),-0.27,55,100*,+,57
O=C(COC(=O)Cc1cccc(C(F)(F)F)c1)Nc1ccc2c(c1)OCCO2,0.34,103,65*,i,98
O=C(NC(=S)Nc1cc(-c2nc3ccccc3[nH]2)ccc1Cl)c1ccc2c(c1)OCO2,0.55,1.5*,10,i,1.6*
O=c1oc2ccccc2cc1-c1nc2ccccc2o1,-0.31,101,4,i,100
CCC(CC)C(=O)c1c[nH]c(C(=O)NCc2ccncc2)c1,-0.029,/,-2,i,/
C=CCNc1sc(C(=O)c2ccc(Br)s2)c(N)c1C#N,-0.36,80,-2,+,88
CC(=O)NC(=S)NNC(=O)COc1ccc([N+](=O)[O-])cc1,-0.78,/,-4,i,/
CCC(=O)c1ccc(OCC(O)Cn2cnc3ccccc32)cc1 (centres undefined),-0.67,80,-5,i,92
Cc1nc2ccccc2c(=O)n1NC(=O)c1c(O)c2c(n(CC(C)C)c1=O)CCCC2,-0.68,77,-5,i,74
O=C(c1cccnc1)N1CCN(c2ccccc2Cl)CC1,0.072,/,/,/,/
COc1ccc(OC)c(C(c2nnnn2C2CCCC2)N2CCN(c3ccccc3F)CC2)c1 (centres undefined),-0.1,37,99*,i,45
CN1CCN(c2cc(C(F)(F)F)nc3ccc(F)cc23)CC1,-0.18,/,/,/,/
C/C(=N\Nc1cccc(C(=O)O)c1)c1cc2ccccc2o1,-0.68,/,-15,i,/
COc1ccc(-c2[nH]c(-c3ccccc3)nc2SCC(=O)NC2CCCC2)cc1,-0.64,77,20,i,86
O=C1CCN(S(=O)(=O)c2ccc(Cl)cc2)CCN1,-0.45,/,/,/,/
CCOCCCNC(=S)Nc1ccc2nc(N3CCCC3)cc(C)c2c1,-0.098,81,100*,i,84
CCOc1ccc(C2c3cc(OC)c(OC)cc3CC(=O)N2c2ccc(OC)cc2)cc1 (centres undefined),-0.45,20,80*,i,20
Cn1c(C(=O)OC(C(=O)NC(C)(C)C)c2cccnc2)cc2sccc21 (centres undefined),-0.56,/,95*,i,/
COc1ccc2[nH]c(=O)c(CN(C(=O)c3cccnc3)c3ccc(C)c(C)c3)cc2c1,-0.86,/,/,/,/
COCCOc1cc(Nc2nnc(C(F)(F)F)s2)c(Cl)cc1Cl,-0.64,85,63*,i,69
COc1cc(N/N=C(\C)c2ccc(O)c(C)c2)nc(-c2ccccc2)n1,-0.11,/,9,i,/
O=C(Cn1cnc([N+](=O)[O-])n1)N/N=C/c1ccccc1O,0.18,83,100*,i,77
CCOc1ccc(NS(=O)(=O)c2cc(NC(=O)c3cccc(C)c3)ccc2Cl)cc1,0.18,10,99*,i,14
Cc1[nH]c2ccccc2c1/C=C/c1nc2ccccc2c(=O)n1-c1ccc([N+](=O)[O-])cc1,-0.19,34,-6,+,56
Cc1cc(C)nc(Oc2ccc([N+](=O)[O-])cc2)n1,1.8,/,12,i,/
SMILES,Dynein cargo inh,PTEN del growth,Lmaj promast,Autophagy HCS,HCT116 bCat-KO
CCCN1CCN(c2ncnc3c2nnn3Cc2ccccc2)CC1,-0.4,29,97*,i,41
Cc1c(NC(=O)CSCc2ccc(Br)cc2)c(=O)n(-c2ccccc2)n1C,0.33,/,-5,i,/
COc1ccc(C(=O)Nc2c(Cl)cc(Cl)cc2C(=O)NCCN2CCOCC2)cc1,-0.48,91,-6,i,89
Cc1ccc(S(=O)(=O)c2c(N)n(CC3CCOC3)c3nc4ccccc4nc23)cc1 (centres undefined),2.8,86,60*,i,80
COc1ccccc1C(NC(=O)C1CCCCC1)c1c(O)ccc2ccccc12 (centres undefined),0.54,91,40,i,80
O=c1[nH]c(Nc2ccc3c(c2)OCCO3)nnc1Cc1ccccc1,-0.54,/,-6,i,/
Cc1[nH][nH]c(=O)c1C(c1ccc(-c2ccc(F)cc2)o1)c1c(C)[nH][nH]c1=O,-0.37,/,99*,i,/
COc1ccc(NC(C)C(=O)Nc2ccc(C(C)(C)C)cc2)cc1Cl (centres undefined),3.1,71,50*,i,76
COc1ccc2cc(CN(Cc3ccco3)Cc3nnnn3C3CCCCC3)c(=O)[nH]c2c1,0.17,78,96*,i,85
Cc1cccc(N2CCN(C(=O)/C=C/c3cccs3)CC2)c1C,-0.2,82,-1,i,82
Cc1cc(C)cc(N(CCC(=O)O)S(=O)(=O)c2ccc(Cl)cc2)c1,0.18,90,-6,i,94
